Screening results as filed in PubChem.
In the library only some 10% were active in any assay of this set; here they are far more common.
PMI activator – phosphomannose isomerase (human) activation | P34949 | purified human PMI, coupled resazurin fluorescence, 20 min; hits give high values; 1 = vehicle control, 0 substrate-free wells | activation factor at 20 µM | actives 0.005% (n = 190,000) | AID 1214;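 active = activation factor of 2 or more at 20 µM, relative to plate controls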
Target sequence (P34949 whole entry, looked up): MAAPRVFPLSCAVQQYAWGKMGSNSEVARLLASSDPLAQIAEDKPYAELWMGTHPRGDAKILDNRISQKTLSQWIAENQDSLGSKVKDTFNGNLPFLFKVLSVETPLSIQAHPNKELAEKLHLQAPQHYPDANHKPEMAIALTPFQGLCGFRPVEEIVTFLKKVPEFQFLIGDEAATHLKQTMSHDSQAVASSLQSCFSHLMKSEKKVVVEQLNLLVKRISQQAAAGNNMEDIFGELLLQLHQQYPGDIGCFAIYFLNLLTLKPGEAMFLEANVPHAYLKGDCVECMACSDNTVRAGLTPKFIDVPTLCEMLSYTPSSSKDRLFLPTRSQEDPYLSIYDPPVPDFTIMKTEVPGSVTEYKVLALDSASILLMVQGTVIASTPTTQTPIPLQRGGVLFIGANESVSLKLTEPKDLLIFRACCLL
PMI act satM6P – PMI (human) activation, high substrate | P34949 | activation factor at 20 µM | coupled PMI enzyme assay, resazurin fluorescence, 20 min; hits give high values; 1 = untreated enzyme, 0 = substrate-free blank | AID 1216 | actives 0.34% (n = 190,000);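 active = activation factor of 2 or more at 20 µM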
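Test system: human phosphomannose isomerase with PGI, G6PDH, diaphorase coupling enzymes; amount: 15 ng/mL PMI; incubation: enzyme reaction with compound 20 min at room temperature; technique: resorufin fluorescence (Ex 544/Em 590 nm) from resazurin via diaphorase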
WT yeast gro inh – growth inhibition of WT yeast, mitochondrial fusion screen; mitochondrial fusion phenotypic screen, WT strain; inhibition, % at 10 µM; actives 2.1% (n = 190,000); in the data active = inhibition above about 58%; tested in S. cerevisiae
Diaph act CS – activates diaphorase or chemically reduces, flagging diaphorase assay artifacts | Diaphorase/resazurin coupled assay, resorufin fluorescence, 16 min; hits give high values; 1 = vehicle wells, 0 = NADH-free wells | activation factor at 20 µM | actives 0.005% (n = 190,000);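 active = diaphorase activity raised at least twofold by the compound at 20 µM; inactive = activation factor below 2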
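Assay system: bacterial diaphorase enzyme (C. kluyveri) / Input: enzyme 0.07 U/mL final / Medium: 50 mM HEPES pH 7.4 with 4.542 mM MgCl2, 0.005% Tween 20 / Doses: single compound dose of 20 µM, 1% DMSO final / Incubation: 16 min enzyme reaction, ambient temperature / Signal: fluorescence, excitation 544 nm and emission 590 nm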
Lmaj promast – inhibitors of Leishmania major promastigote growth | actives 9% (n = 200,000) | AID 1063 | Leishmania major promastigotes, resazurin fluorescence viability | inhibition, % at 10 µM; in the data active = inhibition above about 50%;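 also: promastigotes grown with compound for 44 hours at 28 °C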
A number is an active result; – = inactive.

SMILES	PMI activator	PMI act satM6P	WT yeast gro inh	Diaph act CS	Lmaj promast
COc1ccc(-n2c(SCC(=O)Nc3nccs3)nc3sc4c(c3c2=O)CCN(C)C4)cc1	–	–	–	–	–
COCc1cc(=O)[nH]c(/N=C(\N)Nc2cccc(Cl)c2)n1	–	–	–	–	–
Cc1ccc(NC(=O)CCN2C(=O)OC(C)(C)C2(C)O)cc1 (centres undefined)	–	–	–	–	–
CCSc1nnc(NC(=O)[C@@H](NC(=O)c2ccccc2)C(C)C)s1	–	–	–	–	50.1
Oc1ccc(CN2CCc3ccccc3C2)c2cccnc12	–	–	–	–	100
CC(/C=N\NC(=O)Cn1c(C)nc2ccccc21)=C\c1ccccc1	–	–	–	–	–
O=C(CSc1nc(-c2ccco2)cc(C(F)(F)F)n1)NCCCN1CCOCC1	–	–	–	–	–
Cc1cc(C)c2c(N)c(C(=O)NC3CCCC3)sc2n1	–	–	–	–	–
CCCCCn1c(=O)c(-c2nc3ccccc3[nH]2)c(O)c2ccccc21	–	–	–	–	56
Cc1ccc(NC(=O)C(NS(=O)(=O)c2cccc3nsnc23)C(C)C)nc1 (centres undefined)	–	–	–	–	–
Cc1cc(C)nc(NS(=O)(=O)c2ccc(N/C=C/C(=O)c3ccc(Cl)cc3)cc2)n1	–	–	–	–	58
CCc1cccc(C)c1NC(=S)NCc1ccc2[nH]c(C)cc2c1	–	–	–	–	93
Cc1ccc(CNS(=O)(=O)NCc2ccc(Cl)cc2)cc1	–	–	–	–	–
O=C1c2cccc3cccc(c23)C(=O)N1CC1CCN(S(=O)(=O)c2ccc(F)cc2)CC1	–	–	–	–	98.2
